Assay outcomes (PubChem BioAssay)
Compounds with a hit are over-represented: about 2.4% of the library has one in this group of screens.
aDG glyco up: activators of alpha-DG glycosylation, primary screen, uHTS, Pro5-aDG cells, AlphaScreen; alpha-DG glycosylation AlphaScreen (IIH6); 0% Pro5, 100% B10-LARGE cell signal; activation, % at 10 µM; hit rate 0.22% among 360,000;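 active = activation of at least 8% versus controls, or a plate z-score of at least 8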;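 also: Pro5 are CHO cells carrying HIG-tagged alpha-DG that lacks glycosylation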
NR2E3 ag-1: NR2E3 agonists in two-hybrid cells, primary screen, cell-based, luminescence, CHO-S, Gal4-NCOR/VP16-NR2E3 | luciferase | inhibition of corepressor binding, % at 3.98 µM | hit rate 0.35% among 360,000 | AID 602229, 2012;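 active = inhibition above the mean of all tested compounds plus 3 SD, cut at about 70% in these data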;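 also: higher means lower luciferase signal from less NR2E3 corepressor binding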
Target sequence (Q9Y5X4 whole entry, looked up, the tested form may be a part): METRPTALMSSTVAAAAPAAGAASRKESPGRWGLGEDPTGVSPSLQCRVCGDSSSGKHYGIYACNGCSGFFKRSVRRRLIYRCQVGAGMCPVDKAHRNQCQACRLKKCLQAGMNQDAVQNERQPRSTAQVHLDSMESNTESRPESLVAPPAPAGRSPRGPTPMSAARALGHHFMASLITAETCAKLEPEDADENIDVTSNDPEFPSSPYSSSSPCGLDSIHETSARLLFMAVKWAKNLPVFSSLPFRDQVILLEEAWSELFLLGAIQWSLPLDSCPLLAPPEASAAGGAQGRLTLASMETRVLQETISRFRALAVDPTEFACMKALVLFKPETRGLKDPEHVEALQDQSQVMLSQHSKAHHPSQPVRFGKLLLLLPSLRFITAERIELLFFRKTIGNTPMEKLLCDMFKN
Jurkat NFkB inh: inhibitors of induced NF-kB luciferase reporter, primary screen, TCR NF-kB activation inhibitor project, cell-based, luminescence, uHTS | hit rate 0.53% among 330,000 | Jurkat, PMA/ionomycin-induced NF-kB luciferase reporter | inhibition, % at 4 µM; in the data active = inhibition above about 50%
697 NFkB inh: inhibitors of PMA/ionomycin-induced NF-kB reporter, 697 cells, primary screen, B-cell NF-kB inhibitor project, cell-based, luminescence, uHTS; inhibition, % at 4 µM; AID 435022, 2010; 697 B-cell NF-kB luciferase reporter, 16 h; hit rate 0.33% among 330,000; in the data active = inhibition above about 35%
MPTP block: mitochondrial permeability transition pore inhibitors, primary screen, biochemical, isolated mouse mitochondria, absorbance. Ca2+ swelling absorbance, 30 min. hit rate 1.4% among 360,000. inhibition, % at 10 µM;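 active = inhibition of 50% or more, scaled per plate between neutral and stimulator controls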
NR2E3 ag-2: inhibitors of NR2E3-RetCOR corepressor binding, primary screen, NR2E3 agonist project, biochemical, TR-FRET, GST-NR2E3, biotin-RetCOR. 1536-well. hit rate 0.12% among 320,000. inhibition of corepressor binding, % at 4.78 µM. AID 2300, 2010. Photoreceptor-specific nuclear receptor (Homo sapiens), Q9Y5X4;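 active = percent inhibition above the cutoff of mean plus 3 SD of all tested compounds, set per screening campaign, cut at about 20% in these data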
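Material: NR2E3–RetCOR corepressor complex / Amount: 1.35 nM GST-NR2E3 / Medium: Tris pH 7.5 / Compound: single nominal compound dose of 4.8 µM / Incubation: 5 h at 4 °C / Technique: TR-FRET, Eu(K)-anti-GST donor, streptavidin-D2 acceptor, ex 340, em 617/671 nm / Read-out basis: percent loss of FRET ratio relative to control wells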
Rh123 counter: fluorescence retest of MPTP screen hits in isolated mitochondria, single concentration; shares compounds with MPTP block; membrane potential, Rhodamine 123 fluorescence; inhibition, % at 10 µM; hit rate 78% among 5,000; AID 624504, 2012; in the data active = inhibition above about 22%
MPTP swell DR: mitochondrial permeability transition pore inhibitors, dose response, biochemical, absorbance, uHTS hits | shares compounds with MPTP block | isolated mitochondria swelling | IC50, µM | hit rate 58% among 780; in the data active = IC50 below about 20 µM
MPTP counter DR: fluorescent counter-screen in isolated mitochondria, dose response, counter-screen for MPTP inhibitor project, biochemical, fluorescence, uHTS hits. isolated mitochondria counterscreen, fluorescence read-out. hit rate 49% among 780. IC50, µM. shares compounds with MPTP block; in the data active = IC50 below about 80 µM
Large screens that a line does not name were inactive (follow-up assays come after a bar, where shown).

O=S(=O)(N[C@H]1C[C@@H](NS(=O)(=O)OCC(Cl)(Cl)Cl)C2CCCCC21)OCC(Cl)(Cl)Cl (stereo partly specified)	MPTP block 64 (no result: Jurkat NFkB inh, 697 NFkB inh) | Rh123 counter 91
Cc1ccc(NC(=O)c2cccs2)cc1S(=O)(=O)Nc1cccc(Cl)c1	MPTP block 60.0 | Rh123 counter 68.4
CCSc1nnc(NC(=O)NC(C)(C(F)(F)F)C(F)(F)F)s1	MPTP block 92 | Rh123 counter 93
Cc1ccc(-c2noc(CCC(=O)NCC3CCCO3)n2)cc1 (stereo unspecified)	none
Cc1csc(NC(=O)Nc2ccc(Cl)cc2)n1	MPTP block 74 | Rh123 counter 69
CCSCc1nnc(SCC(=O)Nc2ccc(F)cc2)n1CC	none
CC(=O)Nc1ccc2nc(NC(=O)c3ccc([N+](=O)[O-])s3)sc2c1	none (no result: aDG glyco up, NR2E3 ag-1, MPTP block)
CCn1c(=O)c2ccccc2n2c(SCC(N)=O)nnc12	none
Cc1ccc(S(=O)(=O)c2cc3ccc(O)cc3oc2=O)cc1C	none
Nc1ccc(C23CC4CC(CC(CO)(C4)C2)C3)cc1	none
Cc1ccc2nc(/C(C#N)=C\c3ccc(Oc4ccc(C(F)(F)F)cc4[N+](=O)[O-])cc3)[nH]c2c1	MPTP block 99.4 | Rh123 counter 58.9
CC1CCCC/C1=N\NC(=S)Nc1ccccc1 (stereo unspecified)	none
Oc1ccc(Cl)cc1CNc1ccc(Br)cn1	MPTP block 58 | Rh123 counter 62
Nc1nonc1C(=O)NCCNCc1c(OCc2ccccc2F)ccc2ccccc12	MPTP block 95 | Rh123 counter 23
N#C/C(=C/c1cn(-c2ccccc2)nc1-c1cccc(OCc2ccc(F)cc2)c1)C(=O)NCCCn1ccnc1	MPTP block 54.1 | Rh123 counter inactive | MPTP swell DR inactive | MPTP counter DR inactive
CN1CCN(CC(=O)N2CCn3c4c(c5cc(C6CCCCC6)ccc53)CCCC42)CC1 (stereo unspecified)	MPTP block 98 | Rh123 counter inactive
CN(C)CCCN(C(=O)CCc1ccccc1)c1nc2ccc(Cl)cc2s1	MPTP block 93 | Rh123 counter inactive
Nc1nc(C23CC4CCC(CC(C4)C2)C3)cs1	MPTP block 64 | Rh123 counter inactive | MPTP swell DR inactive | MPTP counter DR inactive
O=C(Cc1ccc(S(=O)(=O)N2CCCCC2)s1)Nc1cccc2ccccc12	MPTP block active | Rh123 counter inactive | MPTP swell DR inactive | MPTP counter DR inactive
COC(=O)C1C(=O)C(C(=O)c2ccc([N+](=O)[O-])cc2)C(=O)CC1(C)C (stereo unspecified)	none
CC(=O)NC1CCCc2c1cnn2-c1ccc(C(C)(C)C)cc1 (stereo unspecified)	none
O=C(Nc1cccc(Cl)c1)Nc1nnc(CSCCOc2ccc(Cl)cc2)s1	MPTP block 91.7 | Rh123 counter 91.8
Cc1ccccc1NC(=O)c1cc2c(=O)n3cccc(C)c3nc2s1	none
CCC(Oc1ccccc1)C(=O)NC1CCSC1=O (stereo unspecified)	none
Cc1ccccc1-c1nc(CS(=O)(=O)CC(=O)NCCCN2CCCC2=O)c(C)o1	none
O=C(Nc1nc2c(s1)CCCC2)c1nn(Cc2ccccc2)c(=O)c2ccccc12	MPTP block 59.0 | Rh123 counter inactive | MPTP swell DR inactive | MPTP counter DR inactive
COc1cc(C2C(C#N)=C(N)Oc3n[nH]c(-c4cccnc4)c32)cc(Br)c1O (stereo unspecified)	none
CCCCCCc1cc2cc(S(=O)(=O)c3ccc(F)c(Cl)c3)c(=O)oc2cc1O	MPTP block 79 | Rh123 counter 86
COc1ccc(CN(C)C(=O)c2[nH]c(C)c(C(C)=O)c2C)c(OC)c1OC	none
N#C/C(=C(/O)C(Cl)c1ccccc1)c1nc2ccccc2s1 (stereo unspecified)	MPTP block 55 | Rh123 counter 74
COC(=O)COc1ccc(/C=N/NC(=O)c2ccc(N(Cc3ccccc3)S(C)(=O)=O)cc2)cc1	none
Cc1ccc(/C=C2/SC(=S)N(CCCC(=O)Nc3cc([N+](=O)[O-])ccc3O)C2=O)cc1	MPTP block 63.8 | Rh123 counter inactive | MPTP swell DR 4.58 | MPTP counter DR <2.5
CC1CCCC(NC(=S)Nc2ccc(SC(F)F)cc2)C1C (stereo unspecified)	MPTP block 103 | Rh123 counter 97
CC(=O)Nc1cccc(Oc2cc(C#N)c(C#N)cc2N2CCCCCC2)c1	none
Cc1ccc(O)c(-c2cc3ccccc3[nH]2)c1	MPTP block 53.0 | Rh123 counter 48.9
CS(=O)(=O)N1CCc2cc(S(=O)(=O)NCCNS(=O)(=O)c3ccc4c(c3)CCN4S(C)(=O)=O)ccc21	none
O=[N+]([O-])c1cccc(S(=O)(=O)Nc2nc3ccccc3nc2Nc2cccc(S(=O)(=O)N3CCCCC3)c2)c1	MPTP block 59.5 (no result: Jurkat NFkB inh, 697 NFkB inh, NR2E3 ag-2) | Rh123 counter 30.2
O=C(NNC(=S)Nc1cccc(C(F)(F)F)c1)c1cccc(Cl)c1	MPTP block 93.5 | Rh123 counter 86.1
Cc1cccc(C)c1N(CC(=O)NCc1ccco1)C(=O)CNS(=O)(=O)c1ccc(F)cc1	none
CC(NC(=O)COC(=O)CCC(=O)c1ccc(F)cc1)c1ccccc1 (stereo unspecified)	none (no result: NR2E3 ag-2)
O=C(CCC1CCCN(Cc2ccncc2)C1)NCc1ccc(F)c(F)c1 (stereo unspecified)	none
O=C(Nc1ccc(F)cc1)Nc1ccc(S(=O)(=O)N2CCCC2)cc1	MPTP block 83 | Rh123 counter 100
Cc1ccc(S(=O)(=O)Nc2nc3ccccc3nc2Nc2cccc(S(=O)(=O)N3CCCC3)c2)cc1	MPTP block 82.2 | Rh123 counter 41.1
c1ccc(-c2cc3nc(NCC4CC4)nc(NCC4CCCCC4)c3s2)cc1	MPTP block 75 (no result: Jurkat NFkB inh, 697 NFkB inh, NR2E3 ag-2) | Rh123 counter 97
COc1ccccc1OCc1ccc(C(=O)NCc2cccnc2)o1	none
O=C(Cc1ccc(Cl)cc1Cl)Nc1ccncc1	none
